Assay results of several laboratories.
Lines come from different studies, so protocols differ.
Target: BMP-2-inducible protein kinase (BMP2K, Homo sapiens, UniProt Q9NSY1)

Compound	observed	method	concentration	remaining binding
N[C@@H]1CCN(c2nccc(-c3cnn4ncccc34)n2)C1	binding	–	1 µM	100%
O=C(NCCCN1CCOCC1)c1ccc(Nc2ncc(Cl)c(-c3ccc(Cl)s3)n2)cc1	binding	competition with immobilised ligand	1 µM	0.1%
C[C@H]1CCN(c2nccc(-c3cnn4ncccc34)n2)C1	binding	–	1 µM	83%
Nc1ncc2c(n1)-c1c([nH]c3ccc(C#CC4CC4)cc13)CCCC2	binding	competition with immobilised ligand	1 µM	88%
O=C(c1ccc(Nc2nccc(-c3cc4ccccc4s3)n2)cc1)N1CCC(N2CCCC2)CC1	binding	competition with immobilised ligand	1 µM	0.5%
Cc1cnn2ncc(-c3ccnc(N(C)C)n3)c2c1	binding	–	1 µM	80%
Cc1cc(NC(=O)c2cccc(S(F)(F)(F)(F)F)c2)cc(-n2ccn3nc(-c4cccnc4)cc23)c1	cell-free assay	competition with immobilised ligand	1 µM	65.9%
c1cnn2ncc(-c3ccnc(N4CCC45COC5)n3)c2c1	binding	–	1 µM	61%
O=C(NCC1CCOCC1)c1n[nH]cc1NC(=O)c1c(F)cccc1F	binding	competition with immobilised ligand	1 µM	81%
O=C(N1CCS(=O)(=O)CC1)N1C[C@H](c2ccc(OC(F)(F)F)cc2)C[C@H](c2nc(C3CC3)no2)C1	cell-free assay	competition with immobilised ligand	1 µM	97%
C=CC(=O)N1CCC(C(=O)NCC(=O)N2CCN(c3nc(-c4cnc(N)nc4C(F)F)nc(N4CCOCC4)n3)CC2)CC1	binding	competition with immobilised ligand	1 µM	94%
CN(C)c1ncc(F)c(-c2cnn3ncccc23)n1	binding	–	1 µM	100%
c1cncc(-c2cccc(Nc3nccc(NC4CCCCC4)n3)c2)c1	binding	competition with immobilised ligand	10 µM	21%
Cc1cnc(Nc2ccc(C(=O)N3CCC(N4CCCC4)CC3)cc2)nc1-c1cc2ccccc2s1	binding	competition with immobilised ligand	1 µM	0.2%
Cc1c(C(=O)O)cc(-c2ccc(C3CCNCC3)cc2)c2ccc(-c3ccc(C(F)(F)F)cc3)cc12	binding	competition with immobilised ligand	1 µM	83%
COc1cnc(Nc2cccc(S(N)(=O)=O)c2)nc1N1CCN(c2ccccc2)CC1	binding	competition with immobilised ligand	1 µM	57%
CNC(=O)Nc1ccc2c(c1)CC[C@@]21OC(=O)N(CC(=O)N(Cc2ccc(F)cc2)[C@@H](C)C(F)(F)F)C1=O	cell-free assay	competition with immobilised ligand	1 µM	98%
COc1cnc(Nc2cccc(S(N)(=O)=O)c2)nc1N1CCN(c2ccccc2)C(=O)C1	binding	competition with immobilised ligand	1 µM	80%
CN(C)c1nccc(-c2cnn3ncccc23)n1	binding	–	1 µM	100%
CNC(=O)c1ccc(Nc2ncc(C(F)(F)F)c(NCc3nccnc3N(C)S(C)(=O)=O)n2)cc1	cell-free assay	competition with immobilised ligand	0.1 µM	81%
CN(C)c1nccc(-c2cnc3ncccn23)n1	binding	–	1 µM	100%
COc1cc(-c2cn(C3CCc4c(F)cccc4N(CC(F)(F)F)C3=O)nn2)ccc1-n1cnc(C)c1 (stereo not shown)	cell-free assay	competition with immobilised ligand	1 µM	100%
